{"source": "ChEMBL document CHEMBL4321879", "about": "“Novel Class of Colony-Stimulating Factor 1 Receptor Kinase Inhibitors Based on an o-Aminopyridyl Alkynyl Scaffold as Potential Treatment for Inflammatory Disorders” (J Med Chem, 2020)", "key": {"[1]": {"target": "Fibroblast growth factor receptor 2 (Homo sapiens, UniProt P21802)", "sequence (P21802 22-821 limits assumed)": "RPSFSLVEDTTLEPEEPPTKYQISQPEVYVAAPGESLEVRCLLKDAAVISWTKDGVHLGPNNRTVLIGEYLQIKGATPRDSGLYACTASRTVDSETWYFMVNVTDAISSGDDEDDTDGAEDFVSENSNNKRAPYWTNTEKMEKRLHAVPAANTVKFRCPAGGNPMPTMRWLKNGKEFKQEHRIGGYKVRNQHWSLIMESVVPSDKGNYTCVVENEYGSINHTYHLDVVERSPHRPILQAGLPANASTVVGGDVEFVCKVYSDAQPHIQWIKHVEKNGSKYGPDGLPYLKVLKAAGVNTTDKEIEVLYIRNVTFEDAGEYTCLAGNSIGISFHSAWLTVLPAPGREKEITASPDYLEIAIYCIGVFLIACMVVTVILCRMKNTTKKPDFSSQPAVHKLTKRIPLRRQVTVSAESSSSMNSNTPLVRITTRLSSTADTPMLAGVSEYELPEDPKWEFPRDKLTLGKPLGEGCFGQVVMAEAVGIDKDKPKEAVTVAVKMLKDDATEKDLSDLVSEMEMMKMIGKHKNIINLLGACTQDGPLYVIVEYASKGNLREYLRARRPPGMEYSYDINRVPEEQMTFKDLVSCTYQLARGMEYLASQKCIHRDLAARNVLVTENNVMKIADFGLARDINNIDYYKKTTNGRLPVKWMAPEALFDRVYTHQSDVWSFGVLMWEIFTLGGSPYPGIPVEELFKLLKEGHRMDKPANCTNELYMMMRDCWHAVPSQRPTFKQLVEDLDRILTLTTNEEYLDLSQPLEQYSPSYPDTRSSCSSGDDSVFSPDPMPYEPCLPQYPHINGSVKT", "test": "Inhibition of recombinant human N-terminal His6-tagged FGFR2 (456 to 770 residues) expressed in baculovirus infected Sf21 insect cells at 1000 nM using poly (Glu, Tyr)4:1 as substrate measured after 1 hr by ELISA relative to control", "outline": "(§1)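 Recombinant kinase was incubated with compound in reaction buffer containing 5 μM ATP, in wells precoated with poly(Glu,Tyr) 4:1, for 1 h at 37 °C. Phosphorylation was detected by ELISA.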"}, "[2]": {"target": "Voltage-gated inwardly rectifying potassium channel KCNH2 (Homo sapiens, UniProt Q12809)", "test": "Inhibition of human ERG by Qpatch automatic patch-clamp assays"}, "[3]": {"target": "Receptor tyrosine-protein kinase erbB-4 (Homo sapiens) (UniProt Q15303)", "sequence (Q15303 whole entry, the tested form may be a part)": "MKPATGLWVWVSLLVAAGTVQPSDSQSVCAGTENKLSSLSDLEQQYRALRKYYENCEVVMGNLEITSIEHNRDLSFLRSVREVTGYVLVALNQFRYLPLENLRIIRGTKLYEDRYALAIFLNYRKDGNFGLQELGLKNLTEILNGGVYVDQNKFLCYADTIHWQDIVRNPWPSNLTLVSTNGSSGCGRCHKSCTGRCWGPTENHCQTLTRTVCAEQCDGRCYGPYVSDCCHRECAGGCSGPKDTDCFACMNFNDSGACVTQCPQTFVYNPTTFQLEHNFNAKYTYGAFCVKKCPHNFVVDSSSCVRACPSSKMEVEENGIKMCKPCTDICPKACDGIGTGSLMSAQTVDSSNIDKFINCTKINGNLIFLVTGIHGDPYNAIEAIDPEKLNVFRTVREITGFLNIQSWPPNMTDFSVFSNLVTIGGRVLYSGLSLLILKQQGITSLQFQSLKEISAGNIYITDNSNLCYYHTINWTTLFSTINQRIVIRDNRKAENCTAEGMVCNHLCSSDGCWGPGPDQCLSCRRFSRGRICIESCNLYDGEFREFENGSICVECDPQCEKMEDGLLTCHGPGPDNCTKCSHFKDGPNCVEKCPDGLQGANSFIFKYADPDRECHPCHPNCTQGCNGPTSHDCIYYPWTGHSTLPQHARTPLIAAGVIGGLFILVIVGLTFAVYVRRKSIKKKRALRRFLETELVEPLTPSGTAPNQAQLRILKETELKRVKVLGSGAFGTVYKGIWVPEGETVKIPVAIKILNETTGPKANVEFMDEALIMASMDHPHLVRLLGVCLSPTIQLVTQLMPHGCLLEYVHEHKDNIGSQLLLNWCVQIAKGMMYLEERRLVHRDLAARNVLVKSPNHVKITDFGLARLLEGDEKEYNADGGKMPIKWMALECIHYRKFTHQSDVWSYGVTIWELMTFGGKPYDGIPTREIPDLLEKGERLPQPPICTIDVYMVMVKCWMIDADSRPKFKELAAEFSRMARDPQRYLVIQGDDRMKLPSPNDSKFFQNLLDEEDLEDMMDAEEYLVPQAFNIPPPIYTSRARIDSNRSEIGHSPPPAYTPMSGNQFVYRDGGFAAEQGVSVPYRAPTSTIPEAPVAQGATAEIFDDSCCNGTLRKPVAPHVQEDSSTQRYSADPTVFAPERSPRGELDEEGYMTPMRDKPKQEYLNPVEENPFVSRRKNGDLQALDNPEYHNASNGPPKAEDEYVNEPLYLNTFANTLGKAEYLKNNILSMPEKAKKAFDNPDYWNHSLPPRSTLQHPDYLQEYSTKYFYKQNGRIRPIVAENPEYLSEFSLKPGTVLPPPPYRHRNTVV", "test": "Inhibition of recombinant human N-terminal His6-tagged Erbb4 (706 to 991 residues) expressed in baculovirus infected Sf21 insect cells at 100 nM using poly (Glu, Tyr)4:1 as substrate measured after 1 hr by ELISA relative to control", "outline": "as §1"}, "[4]": {"target": "Insulin receptor (Homo sapiens) (UniProt P06213)", "test": "Inhibition of recombinant human N-terminal His6-tagged IR (1005 to 1310 residues) expressed in baculovirus infected Sf21 insect cells at 1000 nM using poly (Glu, Tyr)4:1 as substrate measured after 1 hr by ELISA relative to control", "outline": "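ELISA kinase assay: recombinant kinase added to wells precoated with poly(Glu,Tyr)4:1 and incubated with compound in reaction buffer containing 5 μM ATP, 37 °C for 1 h; wells then washed before antibody detection.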"}, "[5]": {"target": "Vascular endothelial growth factor receptor 3 (Homo sapiens) (UniProt P35916)", "sequence (P35916 whole entry)": "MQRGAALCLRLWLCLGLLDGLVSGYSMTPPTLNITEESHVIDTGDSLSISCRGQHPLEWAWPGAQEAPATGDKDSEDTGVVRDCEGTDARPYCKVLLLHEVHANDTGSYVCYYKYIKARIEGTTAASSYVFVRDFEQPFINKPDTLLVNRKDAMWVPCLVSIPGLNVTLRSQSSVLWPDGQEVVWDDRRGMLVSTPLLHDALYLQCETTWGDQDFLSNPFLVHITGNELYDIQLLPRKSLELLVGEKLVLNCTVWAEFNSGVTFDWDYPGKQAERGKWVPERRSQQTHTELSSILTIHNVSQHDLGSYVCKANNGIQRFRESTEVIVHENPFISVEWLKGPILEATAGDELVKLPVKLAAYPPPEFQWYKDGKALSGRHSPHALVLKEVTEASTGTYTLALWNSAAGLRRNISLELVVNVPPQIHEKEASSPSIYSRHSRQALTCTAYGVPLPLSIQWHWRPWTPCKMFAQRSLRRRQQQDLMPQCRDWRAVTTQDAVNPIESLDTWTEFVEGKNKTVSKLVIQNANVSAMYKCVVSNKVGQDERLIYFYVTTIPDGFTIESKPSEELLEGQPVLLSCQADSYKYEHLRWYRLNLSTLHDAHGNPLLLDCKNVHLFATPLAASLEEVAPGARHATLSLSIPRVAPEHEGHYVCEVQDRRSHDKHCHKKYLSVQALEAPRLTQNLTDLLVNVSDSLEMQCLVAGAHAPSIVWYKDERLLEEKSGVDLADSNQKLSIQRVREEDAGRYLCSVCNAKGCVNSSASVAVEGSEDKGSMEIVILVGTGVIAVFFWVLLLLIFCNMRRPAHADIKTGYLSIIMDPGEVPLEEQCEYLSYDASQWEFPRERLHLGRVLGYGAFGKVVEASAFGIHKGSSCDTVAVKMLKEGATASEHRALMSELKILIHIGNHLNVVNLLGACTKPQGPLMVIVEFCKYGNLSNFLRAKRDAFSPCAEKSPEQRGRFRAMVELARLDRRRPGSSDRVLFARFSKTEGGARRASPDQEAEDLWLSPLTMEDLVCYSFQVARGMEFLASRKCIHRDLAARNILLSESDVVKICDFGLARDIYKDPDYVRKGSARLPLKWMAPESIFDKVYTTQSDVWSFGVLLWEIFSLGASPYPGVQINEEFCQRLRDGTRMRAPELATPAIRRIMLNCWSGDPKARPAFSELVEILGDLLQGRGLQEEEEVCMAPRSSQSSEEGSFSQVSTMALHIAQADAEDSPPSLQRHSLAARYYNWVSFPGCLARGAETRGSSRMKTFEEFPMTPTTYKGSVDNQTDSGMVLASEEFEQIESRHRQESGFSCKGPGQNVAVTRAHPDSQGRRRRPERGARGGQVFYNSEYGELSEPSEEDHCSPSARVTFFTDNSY", "test": "Inhibition of recombinant VEGFR3 (unknown origin) at 100 nM using poly (Glu, Tyr)4:1 as substrate measured after 1 hr by ELISA relative to control", "outline": "as §1"}, "[6]": {"target": "Macrophage colony-stimulating factor 1 receptor (Mus musculus) (UniProt P09581)", "test": "Inhibition of CSF1R in CSF1-stimulated mouse RAW264.7 cells assessed as reduction in CSF1R phosphorylation preincubated for 6 hrs followed by CSF1 stimulation and measured after 20 mins by Western blot analysis", "assay_type": "cell-based", "outline": "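RAW264.7 cells were plated in six-well plates overnight, treated with compound for 6 h, then stimulated with CSF-1 100 ng/mL for 20 min. Lysates were normalized by BCA, run on 10% SDS-PAGE, and blotted with antibodies to phospho-CSF1R (Tyr723), CSF1R, phospho-Akt (Ser473), Akt and actin.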"}, "[7]": {"target": "Fibroblast growth factor receptor 1 (Homo sapiens, UniProt P11362)", "sequence (P11362 whole entry, the tested form may be a part)": "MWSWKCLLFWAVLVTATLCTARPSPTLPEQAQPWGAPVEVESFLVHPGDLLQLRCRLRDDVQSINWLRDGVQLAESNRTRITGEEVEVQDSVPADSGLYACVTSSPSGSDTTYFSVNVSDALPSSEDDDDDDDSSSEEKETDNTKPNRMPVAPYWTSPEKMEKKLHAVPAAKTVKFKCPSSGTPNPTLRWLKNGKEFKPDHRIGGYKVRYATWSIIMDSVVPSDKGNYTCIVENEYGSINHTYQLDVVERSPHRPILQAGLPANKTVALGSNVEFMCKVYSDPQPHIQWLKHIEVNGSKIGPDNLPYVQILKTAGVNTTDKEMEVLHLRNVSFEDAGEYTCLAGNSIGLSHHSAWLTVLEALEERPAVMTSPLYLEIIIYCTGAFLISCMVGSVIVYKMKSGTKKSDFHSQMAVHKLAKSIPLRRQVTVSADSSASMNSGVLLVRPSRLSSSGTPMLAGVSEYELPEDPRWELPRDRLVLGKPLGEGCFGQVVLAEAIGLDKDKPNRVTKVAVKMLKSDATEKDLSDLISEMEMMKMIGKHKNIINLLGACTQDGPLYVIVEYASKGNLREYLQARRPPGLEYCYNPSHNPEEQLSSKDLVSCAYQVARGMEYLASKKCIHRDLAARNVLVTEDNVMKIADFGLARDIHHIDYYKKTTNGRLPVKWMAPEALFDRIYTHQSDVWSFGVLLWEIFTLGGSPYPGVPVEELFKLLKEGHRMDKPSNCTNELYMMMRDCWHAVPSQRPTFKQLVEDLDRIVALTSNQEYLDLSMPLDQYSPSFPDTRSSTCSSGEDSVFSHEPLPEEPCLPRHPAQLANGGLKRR", "test": "Inhibition of recombinant human N-terminal GST-tagged FGFR1 (456 to 765 residues) expressed in baculovirus infected Sf21 insect cells using poly (Glu, Tyr)4:1 as substrate measured after 1 hr by ELISA", "outline": "as §1"}, "[8]": {"target": "Ephrin type-A receptor 2 (Homo sapiens) (UniProt P29317)", "test": "Inhibition of recombinant human N-terminal His6-tagged EphA2 (596 to 900 residues) expressed in baculovirus infected Sf21 insect cells at 100 nM using poly (Glu, Tyr)4:1 as substrate measured after 1 hr by ELISA relative to control", "outline": "as §1"}}}
{"smiles": "Cc1ccc(C(=O)Nc2ccc(Cl)cc2)cc1C#Cc1cc(-c2cnn(C)c2)cnc1N", "values": [{"measurement": "inhibition", "setting": "[1]", "value": 20.7, "unit": "%"}, {"measurement": "IC50", "setting": "[2]", "value": "> 40", "unit": "µM"}, {"measurement": "inhibition", "setting": "[3]", "value": 6.6, "unit": "%"}, {"measurement": "inhibition", "setting": "[4]", "value": 0, "unit": "%"}, {"measurement": "inhibition", "setting": "[5]", "value": 69.4, "unit": "%"}, {"measurement": "inhibition", "setting": "[6]", "value": "Dose-dependent effect"}, {"measurement": "IC50", "setting": "[7]", "value": "> 1", "unit": "µM"}, {"measurement": "inhibition", "setting": "[8]", "value": 31.4, "unit": "%"}]}
